Measured values from ChEMBL document CHEMBL1126633, “Prodrugs of doxorubicin and melphalan and their activation by a monoclonal antibody-penicillin-G amidase conjugate” (J Med Chem, 1993).

Tests used:
Format in all cases: functional, cell-based
[1] = tested on: H2981 cell line; experiment: Inhibition of [3H]thymidine incorporation in human lung adenocarcinoma cells in the absence of PGA enzyme; settings: H2981, 4 h
Procedure, shortened: (§1)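 H2981 human lung adenocarcinoma cells (10^7 cells/0.2 mL in IMDM with 10% FBS) were exposed to compound with or without added PGA at 37 °C for 4 h, then washed and counted. Triplicates were plated at 10^5 cells/mL, grown 24 h, and pulsed 24 h with [3H]thymidine (1 µCi/well). IC50 is the concentration giving 50% inhibition of incorporation.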

[2] = tested on: H2981 cell line; experiment: Inhibition of [3H]thymidine incorporation in human lung adenocarcinoma cells in the presence of PGA enzyme; procedure, shortened: as §1
[3] = tested on: H2981 cell line; experiment: Inhibition of [3H]thymidine incorporation in human lung adenocarcinoma cells in the absence of PGA enzyme (compound + 10 micro g/mL calf intestine alkaline phosphatase); settings: H2981, 4 h
Procedure, shortened: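 H2981 cells in IMDM with 10% FBS were exposed to compound without PGA for 4 h at 37 °C. Calf intestinal alkaline phosphatase was added to the incubation at 10 µg/mL. Cells were then washed, plated in triplicate at 10^5 cells/mL, grown 24 h and pulsed 24 h with [3H]thymidine (1 µCi/well). IC50 is the concentration giving 50% inhibition of incorporation.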

Row | IC50 [1] [µM] | IC50 ([2]; Homo sapiens, H2981, 4 h) [µM] | IC50 [3] [µM] | IC50 ([2]; h2981) [µM] | Structure (SMILES)
1 | > 1000 | 10 |  |  | COc1cccc2c1C(=O)c1c(O)c3c(c(O)c1C2=O)C[C@@](O)(C(=O)CO)C[C@@H]3OC1CC(NC(=O)Cc2ccc(N)cc2)C(O)C(C)O1 (some centres not stated)
2 | 2 | 0.2 |  |  | COc1cccc2c1C(=O)c1c(O)c3c(c(O)c1C2=O)C[C@@](O)(C(=O)CO)C[C@@H]3OC1CC(NC(=O)Cc2ccccc2)C(O)C(C)O1 (some centres not stated)
3 |  |  | > 1000 | 0.7 | COc1cccc2c1C(=O)c1c(O)c3c(c(O)c1C2=O)C[C@@](O)(C(=O)CO)C[C@@H]3OC1CC(NC(=O)Cc2ccc(OP(=O)(O)O)cc2)C(O)C(C)O1 (stereo in doubt)
4 | > 1000 |  |  | 4 | COc1cccc2c1C(=O)c1c(O)c3c(c(O)c1C2=O)C[C@@](O)(C(=O)CO)C[C@@H]3OC1CC(NC(=O)Cc2ccc(OP(=O)(O)O)cc2)C(O)C(C)O1 (stereo in doubt; 4)
5 | 0.7 |  |  |  | COc1cccc2c1C(=O)c1c(O)c3c(c(O)c1C2=O)C[C@@](O)(C(=O)CO)C[C@@H]3O[C@H]1C[C@H](N)[C@H](O)[C@H](C)O1 [DOXORUBICIN]

Row | Structure (SMILES) | IC50 [1] [µM] | IC50 ([2]; Homo sapiens, H2981, 4 h) [µM] | IC50 [3] [µM] | IC50 ([2]; h2981) [µM]
6 | O=C(Cc1ccccc1)NC(Cc1ccc(N(CCCl)CCCl)cc1)C(=O)O (configuration not stated) | 100 | 5 |  | 
7 | N[C@@H](Cc1ccc(N(CCCl)CCCl)cc1)C(=O)O [MELPHALAN] | 5 |  |  | 
